The text below walks through data of ChEMBL document CHEMBL1132723, “Potent 1,3-disubstituted-9H-pyrido[3,4-b]indoles as new lead compounds in antifilarial chemotherapy” (1999).

In test [1] the test system is Acanthocheilonema viteae. As to the kind of experiment: In vivo anti-filarial (macrofilaricidal) activity at an ip dose of 50 mg/kg (for 5 days) against A. viteae in Mastomys coucha. It counts as functional. To be noted: route intraperitoneal. The gist of the method: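 Infected *Mastomys coucha* were dosed for 5 consecutive days, either 50 mg/kg ip or 200 mg/kg orally. Compounds were given as fine suspensions in 1% Tween 80. Each dose level used two to three animals, with at least two replicates to confirm activity. Micro- and macrofilaricidal action was scored by the cited earlier method.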

Test [2] concerns Acanthocheilonema viteae. Description: In vivo anti-filarial (microfilaricidal) activity at an ip dose of 50 mg/kg (for 5 days) against A. viteae in Mastomys coucha. To be noted: route intraperitoneal. It counts as functional. The procedure, abridged:
(§1)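 Acanthocheilonema viteae infection in Mastomys coucha; compounds given as fine suspensions in 1% Tween 80 for 5 consecutive days, 50 mg/kg ip and/or 200 mg/kg orally. Micro- and macrofilaricidal action and sterilisation of surviving female worms were scored. Two to three animals per dose level, with at least two replicate experiments.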

Test [3] concerns Mus musculus. As to the kind of experiment: In vivo anti-filarial (mif-microfilaricidal) activity at an ip dose of 100 mg/kg (for 5 days) against Brugia malayi. The format is functional. To be noted: route intraperitoneal.
Test [4] concerns Rattus norvegicus. Description: In vivo anti-filarial (mif-microfilaricidal) activity at an ip dose of 75 mg/kg (for 5 days) against Litomosoides carinii in cotton rats. The format is functional. The note with it: route intraperitoneal.
Test [5] has as its system Rattus norvegicus. As to the kind of experiment: (§2) In vivo anti-filarial (maf-macrofilaricidal) activity at an ip dose of 30 mg/kg (for 5 days) against Litomosoides carinii in cotton rats. It counts as functional. To be noted: route intraperitoneal. The gist of the method: (§3)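 Cotton rats (Sigmodon hispidus), 6 weeks old, infected with Litomosoides carinii through the mite vector Liponyssus bacoti. Animals with ≥250 microfilariae/5 mm blood were used. Dosed 30 mg/kg ip for 5 consecutive days as a 1% Tween 80 suspension. Blood microfilariae were checked before treatment and weekly until day 42, when animals were killed and adult male and female worms examined.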

Test [6] has as its system Mus musculus. Description: In vivo anti-filarial (maf-macrofilaricidal) activity at an ip dose of 100 mg/kg (for 5 days) against Brugia malayi. It counts as functional. To be noted: route intraperitoneal.
Test [7] has as its system Mus musculus. Description: In vivo anti-filarial (maf-macrofilaricidal) activity at an ip dose of 50 mg/kg (for 5 days) against Brugia malayi. It counts as functional. The note with it: route intraperitoneal. The procedure, abridged: (§4)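 Male *Mastomys* infected at 6 weeks old with *B. malayi* larvae were dosed for 5 days, 50 mg/kg ip or 250 mg/kg orally, as a 1% Tween 80 suspension. Screening followed the *A. viteae* scheme. Micro- and macrofilaricidal action and sterilization of surviving female worms were scored. Each dose used two to three animals, with at least duplicate confirmation.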

Test [8] concerns Mus musculus. As to the kind of experiment: In vivo anti-filarial (mif-microfilaricidal) activity at an po dose of 250 mg/kg (for 5 days) against Brugia malayi. The format is functional. The gist of the method: (§5)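 Male Mastomys, 6 weeks old, each inoculated with 50 infective Brugia malayi larvae recovered from infected Aedes aegypti. Screening followed the A. viteae protocol, with a 1% Tween 80 suspension for 5 days at 50 mg/kg ip or 250 mg/kg orally. Micro- and macrofilaricidal action and sterilisation of surviving females were scored. Two to three animals per dose.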

Test [9] concerns Mus musculus. Description: Antifilarial activity evaluated as percent of surviving Brugia malayi that were sterlized after an ip dose of 50 mg/kg (for 5 days). The format is functional. To be noted: route intraperitoneal. The procedure, abridged: as §5
Test [10] relates to Acanthocheilonema viteae. As to the kind of experiment: In vivo anti-filarial (mif-macrofilaricidal) activity at an oral dose of 200 mg/kg (for 5 days) against A. viteae in Mastomys coucha.
The test system of test [11] is Acanthocheilonema viteae. As to the kind of experiment: Antifilarial activity as percent of surviving A. viteae in Mastomys coucha sterlized after an intraperitoneal dose of 50 mg/kg (for 5 days). It counts as functional. The procedure, abridged: as §1
The subject of test [12] is Mus musculus. Description: In vivo anti-filarial (mif-microfilaricidal) activity at an ip dose of 50 mg/kg (for 5 days) against Brugia malayi. The note with it: route intraperitoneal. The format is functional. The procedure, abridged: as §4
The subject of test [13] is Rattus norvegicus. The description is as §2. It counts as functional. To be noted: route intraperitoneal. The procedure, abridged: (§6)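 They received 30 mg/kg ip for 5 consecutive days as a 1% Tween 80 suspension. Blood microfilariae were counted before treatment and then weekly until day 42. Animals were then killed and adult worm condition scored.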
This is another data set of the same source.

Test [14] relates to Mus musculus. Description: In vivo anti-filarial (maf-macrofilaricidal) activity at an po dose of 250 mg/kg (for 5 days) against Brugia malayi. It counts as functional. The gist of the method: as §4
The subject of test [15] is Acanthocheilonema viteae. Description: In vivo anti-filarial (mif-microfilaricidal) activity at an ip dose of 200 mg/kg (for 5 days) against A. viteae in Mastomys coucha.
Test [16] concerns Rattus norvegicus. Description: Antifilarial activity evaluated as percent of surviving Litomosoides carinii in cotton rats that were sterlized after an ip dose of 30 mg/kg (for 5 days). It counts as functional. To be noted: route intraperitoneal. The gist of the method: as §3
In test [17] the test system is Rattus norvegicus. Description: In vivo anti-filarial (mif-microfilaricidal) activity at an ip dose of 30 mg/kg (for 5 days) against Litomosoides carinii in cotton rats. The format is functional. The note with it: route intraperitoneal. The gist of the method: as §6
The test system of test [18] is Mus musculus. Description: In vivo anti-filarial (mif-microfilaricidal) activity at an oral dose of 200 mg/kg (for 5 days) against A. viteae in Mastomys coucha. It counts as functional. The procedure, abridged: as §1
In test [19] the test system is Acanthocheilonema viteae. Description: In vivo anti-filarial (maf-macrofilaricidal) activity at an oral dose of 200 mg/kg (for 5 days) against A. viteae in Mastomys coucha.

Several values for one entry are separate records, joined by “and”; a condition that tells them apart may be missing. Equal values may be shown once.

`OCc1cc2c([nH]c3ccccc32)c(-c2ccc(F)cc2)n1`: the Activity with Acanthocheilonema viteae [1] was 75%; in the test on Acanthocheilonema viteae [2], 0%.
The like results for `COC(=O)c1cc2c([nH]c3ccccc32)c(-c2ccccc2F)n1` were, in that order, 44% and 0%.
As for `CCN(CC)C(=O)N1CCN(C)CC1.O=C(O)CC(O)(CC(=O)O)C(=O)O` [DIETHYLCARBAMAZINE CITRATE], the Activity in the test on Acanthocheilonema viteae [1] was determined as 0%; in the test on Mus musculus [3] it was 90%; in the test on Acanthocheilonema viteae [2], 90%; with Rattus norvegicus [4] it was 90%; in the test with Rattus norvegicus [5], 0%; with Mus musculus [6], 0%.
On to `COC(=O)c1cc2c([nH]c3ccccc32)c(-c2ccc(C)cc2)n1`, for which the figures for the Activity in the test on Acanthocheilonema viteae [1] and in the test on Acanthocheilonema viteae [2] were 100% and 0%, respectively.
For the compound `COC(=O)C1Cc2c([nH]c3ccccc23)C(c2ccc(F)cc2)N1` (stereo not given), the Activity in the test with Acanthocheilonema viteae [1] is recorded as 25%; in the test with Acanthocheilonema viteae [2] it was 0%.
As to `COC(=O)C1Cc2c([nH]c3ccccc23)C(c2cccc(Br)c2)N1` (stereo not given), the Activity in the test with Acanthocheilonema viteae [1] was 0%; in the test with Acanthocheilonema viteae [2] it was 90%.
As for `OCc1cc2c([nH]c3ccccc32)c(-c2ccc(Cl)cc2)n1`, the Activity in the test with Mus musculus [7] is 62%; in the test on Mus musculus [8], 0%; in the test with Mus musculus [9], 85%; with Acanthocheilonema viteae [10] it was 94%; with Acanthocheilonema viteae [11] it was 75%; in the test with Acanthocheilonema viteae [1], 56%. In addition, the Activity with Mus musculus [12] is 0%; in the test on Acanthocheilonema viteae [2], 76%; with Rattus norvegicus [13], 95%; in the test with Mus musculus [14] it was 56% and 69%; in the test with Acanthocheilonema viteae [15] it was 0%; with Rattus norvegicus [16], 0%. The compound also showed an Activity in the test on Rattus norvegicus [17] of 29%.
In the case of `COC(=O)C1Cc2c([nH]c3ccccc23)C(c2ccc(Cl)cc2)N1` (stereo not given), the values for the Activity with Acanthocheilonema viteae [11], in the test with Acanthocheilonema viteae [1] and with Acanthocheilonema viteae [2] were 100%, 39% and 94%, respectively.
`COC(=O)C1Cc2c([nH]c3ccccc23)C(c2ccc(C)cc2)N1` (stereo not given): the Activity in the test on Acanthocheilonema viteae [1] amounted to 90%; in the test with Acanthocheilonema viteae [2], 0%.
The like results for `NNC(=O)c1cc2c([nH]c3ccccc32)c(-c2ccsc2)n1` were, in that order, 0% and 91%.
Consider `Cc1ccc(-c2[nH]c(CO)cc3c4ccccc4nc2-3)cc1`, for which the Activity with Acanthocheilonema viteae [11] came out at 40%; in the test with Acanthocheilonema viteae [1], 0%; with Acanthocheilonema viteae [2] it was 0%.
For the compound `COC(=O)C1Cc2c([nH]c3ccccc23)C(c2ccsc2)N1` (stereo not given), the Activity with Acanthocheilonema viteae [1] is 57%; with Acanthocheilonema viteae [2], 0%.
For `NC(=O)c1cc2c([nH]c3ccccc32)c(-c2ccccc2Cl)n1`, the results for the Activity in the test on Acanthocheilonema viteae [11], in the test on Acanthocheilonema viteae [1] and in the test with Acanthocheilonema viteae [2] were 100%, 86% and 44%, respectively.
As to `NC(=O)c1cc2c([nH]c3ccccc32)c(-c2cccc(Br)c2)n1`, the results for the Activity in the test on Acanthocheilonema viteae [1] and in the test with Acanthocheilonema viteae [2] were 69% and 0%, respectively.
`COC(=O)c1cc2c([nH]c3ccccc32)c(-c2cccs2)n1`: the values for the Activity in the test on Acanthocheilonema viteae [11], in the test on Acanthocheilonema viteae [1] and in the test on Acanthocheilonema viteae [2] were 0%, 45% and 62%, respectively.
Consider `COC(=O)c1cc2c([nH]c3ccccc32)c(-c2cccc(Cl)c2)n1`, for which the Activity came to 81% with Acanthocheilonema viteae [1] and 0% in the test with Acanthocheilonema viteae [2].
The like results for `COC(=O)C1Cc2c([nH]c3ccccc23)C(c2cccc(Cl)c2)N1` (stereo not given) were, in that order, 50% and 0%.
Turning to `NC(=O)c1cc2c([nH]c3ccccc32)c(-c2cccc(Cl)c2)n1`, the values for the Activity in the test on Acanthocheilonema viteae [11], with Acanthocheilonema viteae [1] and in the test with Acanthocheilonema viteae [2] were 50%, 0% and 84%, respectively.
The like results for `NC(=O)c1cc2c([nH]c3ccccc32)c(-c2ccc(Cl)cc2)n1` were, in that order, 60%, 0% and 0%.
In the case of `COC(=O)C1Cc2c([nH]c3ccccc23)C(c2ccccc2Cl)N1` (stereo not given), the Activity in the test with Acanthocheilonema viteae [1] is 93%; with Mus musculus [18] it was 0%; with Acanthocheilonema viteae [19], 0%; with Acanthocheilonema viteae [2], 0%; in the test with Rattus norvegicus [16] it was 88%; in the test with Rattus norvegicus [17], 0%. Further, the Activity in the test on Rattus norvegicus [5] was determined as 20%.
`COC(=O)c1cc2c([nH]c3ccccc32)c(-c2ccsc2)n1`: the values for the Activity with Acanthocheilonema viteae [1] and in the test on Acanthocheilonema viteae [2] were 60% and 0%, respectively.
The like results for `NC(=O)c1cc2c([nH]c3ccccc32)c(-c2ccsc2)n1` were, in that order, 89% and 0%.
Regarding `COC(=O)c1cc2c([nH]c3ccccc32)c(-c2ccc(F)cc2)n1`, the Activity with Acanthocheilonema viteae [11] was 67%; with Acanthocheilonema viteae [1] it was 56%; with Acanthocheilonema viteae [2], 0%.
For `COC(=O)c1cc2c([nH]c3ccccc32)c(-c2ccccc2Cl)n1`, the results for the Activity in the test on Acanthocheilonema viteae [1] and in the test on Acanthocheilonema viteae [2] were 94% and 0%, respectively.
For the compound `COC(=O)c1cc2c([nH]c3ccccc32)c(-c2cccc(Br)c2)n1`, the Activity came to 100% in the test with Acanthocheilonema viteae [11], 84% in the test on Acanthocheilonema viteae [1] and 0% with Acanthocheilonema viteae [2].
As to `NC(=O)c1cc2c([nH]c3ccccc32)c(-c2cccs2)n1`, the results for the Activity in the test with Acanthocheilonema viteae [1] and with Acanthocheilonema viteae [2] were 0% and 93%, respectively.
